Only some compounds are listed: those with a hit (about 3.5% of all), similar ones and a draw of the others.
MrgX1 PAM = human MrgX1 positive allosteric modulation, primary screen. Q96LB2. MrgX1-HEK293, Fluo-4 calcium flux, FDSS; active compounds read high. B-score at 10 µM. actives 0.63% (n = 310,000). AID 588675;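 active = plate-corrected calcium response at least 3 library SD above typical, normal starting fluorescence, not activating the receptor alone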;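 note: compound read alongside a low EC10 to EC30 dose of BAM8-22 agonist; peak minus trough fluorescence over baseline measured at the second addition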
Target sequence (Q96LB2 whole entry, looked up): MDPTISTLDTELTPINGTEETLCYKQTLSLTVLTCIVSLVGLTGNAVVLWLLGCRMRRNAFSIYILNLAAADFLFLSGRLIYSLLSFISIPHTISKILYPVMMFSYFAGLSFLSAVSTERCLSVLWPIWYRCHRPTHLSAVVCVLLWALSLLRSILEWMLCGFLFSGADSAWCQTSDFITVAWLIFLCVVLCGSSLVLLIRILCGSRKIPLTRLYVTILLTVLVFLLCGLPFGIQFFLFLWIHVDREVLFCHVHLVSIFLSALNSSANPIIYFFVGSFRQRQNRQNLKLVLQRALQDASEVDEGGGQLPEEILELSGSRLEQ
MrgX1 antagonist = blocks BAM8-22 activation of human MrgX1 receptor; Q96LB2; MRGX1-HEK293 calcium flux, Fluo-4, BAM8-22 antagonism; active compounds read low; B-score at 10 µM; actives 1.3% (n = 310,000); AID 588676;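 active = calcium-response B-score plate-corrected more than 3 library SD below zero, starting fluorescence within 5 deviations, no agonist response on first addition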;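 note: peak minus trough fluorescence over baseline after final BAM8-22 challenge near maximal dose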
RGS4 block = human RGS4 inhibition | HEK293 M3R/RGS4 inducible, Fluo-4 calcium flux; active compounds read high; triggered by carbachol at its EC20 | B-score at 10 µM | P49798 | actives 0.45% (n = 310,000);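 active = B-score, a plate-corrected calcium signal, over three deviations above library mean, with baseline fluorescence within five deviations of library mean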;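 note: RGS4 expression induced by doxycycline in cells with stable M3 receptor; B-score is computed from the integrated fluorescence ratio over baseline after carbachol; higher B-score means a larger calcium signal and so more RGS4 inhibition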
Target sequence (P49798 whole entry, looked up): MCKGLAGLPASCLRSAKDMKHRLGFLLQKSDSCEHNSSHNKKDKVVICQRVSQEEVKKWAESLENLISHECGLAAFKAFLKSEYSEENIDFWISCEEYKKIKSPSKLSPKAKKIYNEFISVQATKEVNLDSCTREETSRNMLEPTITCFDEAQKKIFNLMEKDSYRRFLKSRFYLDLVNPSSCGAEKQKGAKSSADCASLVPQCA
MrgX1 ag = agonists of human MrgX1 receptor. MrgX1-HEK293 cells, Fluo-4 calcium fluorescence, agonist mode; active compounds read high. actives 0.44% (n = 310,000). B-score at 10 µM. Q96LB2;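 active = calcium response B-score plate-corrected fluorescence ratio at least 3 library SD, with starting fluorescence B-score inside 5 SD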
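Material: MrgX1-expressing HEK293 cells / Dosing: compound as first of three additions / Incubation: overnight seeding, then 1 h dark dye loading / Signal: Fluo-4 NW calcium fluorescence / Evaluation: B-scored fluorescence response ratio / Benchmarks: positive and negative control wells on each plate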
RGS4 act = potentiators or activators of RGS4; HEK293 M3R/inducible RGS4, carbachol calcium flux Fluo4; active compounds read low; B-score at 10 µM; actives 0.92% (n = 310,000); AID 463111;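 active = B-score of the integrated calcium signal more than 4 SD below the library mean, with starting fluorescence not abnormally high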;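 note: negative B-score means reduced calcium response which marks RGS4 activation or potentiation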
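Reagent: ECmax carbachol challenge; Test system: M3R-expressing HEK293 line, RGS4 induced by doxycycline; Schedule: overnight RGS4 induction, 30 min dye load 37 °C, 20 min compound RT; Detection: calcium dye Fluo4 fluorescence; Read-out: Agonist-evoked peak-minus-minimum fluorescence over baseline, integrated ratio, B score.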
* = called active by the depositor; i = inactive; nt = no result given.

SMILES	MrgX1 PAM	MrgX1 antagonist	RGS4 block	MrgX1 ag	RGS4 act
COCC(C)NC(=O)c1ccc(CN2CCc3ccccc3C2)cc1 (configuration not stated)	i	i	i	i	i
COC(=O)C1CCCCN1C(=O)c1ccc2oc(Cc3ccccc3)nc2c1 (configuration not stated)	i	-5.3*	i	i	i
Cc1cccc(C)c1Nc1nnc(SCC(=O)c2ccc(Br)s2)s1	i	i	i	i	-7.7*
CCCCOc1ccccc1C(=O)NNC(=S)NC(=O)c1ccccc1[N+](=O)[O-]	i	-5.8*	i	i	i
c1cncc(CNc2nc(-c3cccnc3)nc3ccccc23)c1	i	i	i	i	i
O=c1[nH]c(/C=C\c2cccc(Cl)c2)nc(O)c1[N+](=O)[O-]	i	i	i	i	i
Cn1ccc(C(=O)OCC(=O)Nc2ccccc2Cl)n1	nt	nt	i	nt	i
COc1cc(/C=N/NC(=O)c2sc3nc(C)cc(C)c3c2N)ccc1O	i	i	i	i	i
CC1=C([N+](=O)[O-])C(c2ccccc2Cl)NC(=O)N1C (configuration not stated)	i	i	i	i	i
CCOC(=O)c1ccc(/C=C2/C=C(c3ccccc3)N(c3ccc(Cl)c(C(=O)O)c3)C2=O)cc1	i	i	i	40*	i
Cc1nc(N/N=C/c2ccccc2)nc(N(C)c2ccccc2)c1[N+](=O)[O-]	i	-7.6*	i	i	i
N/C(=N\N=C\c1cccs1)SC1CC(=O)N(c2ccc(Br)cc2)C1=O (configuration not stated)	i	i	i	i	i
Cc1ccc(NC(=O)c2ccc(S(=O)(=O)NCc3cccnc3)cc2)c(C)c1	i	i	i	i	i
Cc1ccccc1N1CCN(C2CCCN(C(=O)c3ccccn3)C2)CC1 (configuration not stated)	i	i	i	i	i
COC(=O)C(Cc1c[nH]c2ccccc12)NC(=O)C1CC1 (configuration not stated)	i	i	i	i	i
COc1ccc(/C=N/NC(=O)CCn2cnc(-c3ccccc3)c2-c2ccccc2)cc1OC	i	-5.6*	i	i	i
COc1cccc(NC(=O)c2cc3ccccc3o/c2=N\O)c1	i	i	i	27*	i
O=C(COc1ccc(Cl)cc1Cl)Nc1ccc(CN2CCCCC2)cc1	i	i	i	i	-7.1*
O=C(Cc1cn(Cc2cccc(Cl)c2)c2ccccc12)N1CCCCCC1	i	i	i	i	-7.2*
Oc1nc(Nc2cccc(Cl)c2)sc1/C=C1\C=Nc2ccccc21	i	i	i	i	i
COc1cc(/C=C2/SC(=S)NC2=O)ccc1OS(=O)(=O)c1ccc(C)cc1	i	-4.7*	i	i	i
CSc1ccc(CN(C)C(=O)c2cccc(S(=O)(=O)NCc3ccccc3)c2)cc1	i	-5.1*	i	i	i
O=C1OCC2=C1C(c1ccc(F)cc1)CC(=O)N2c1ccc(F)cc1 (configuration not stated)	i	i	i	i	i
Cc1nnc(SCCOC(N)=O)n1C	nt	nt	i	nt	i
COc1ccccc1-c1cn[nH]c1-c1ccc(OCc2ccccc2)cc1O	i	i	i	i	i
SMILES	MrgX1 PAM	MrgX1 antagonist	RGS4 block	MrgX1 ag	RGS4 act
CCOCCCNC(=O)C(Cc1ccccc1)NS(=O)(=O)c1ccc2c(c1)c(=O)n(C)c(=O)n2C (configuration not stated)	i	-5.8*	i	i	i
O=C(O)c1ccc(NC(=O)C2(c3ccccc3)CCCC2)cc1	i	i	i	i	i
Cc1sc2ncn(CC(=O)N3CCN(c4ccccn4)CC3)c(=O)c2c1S(=O)(=O)N1CCCCC1	i	i	i	i	i
Oc1oc(-c2ccccc2)nc1C=Nc1cccc2ccccc12	i	i	i	i	-7.2*
CCc1ccc(N2C(=O)Nc3ccccc3C2(O)C(=O)N2CCN(c3ccccn3)CC2)cc1 (configuration not stated)	i	i	i	i	i
COc1ccc(/C=N/Nc2cc(C)nc3c(C)cccc23)cc1	i	-4.6*	i	i	i
CC1CCC(C(=O)NC(C(=O)NCc2cccnc2)C(C)C)CC1 (configuration not stated)	i	i	i	i	i
Cc1cccc(N2CCN(C(=O)c3ccc(-n4cncn4)c([N+](=O)[O-])c3)CC2)c1C	i	-4.9*	i	i	i
CCN(CC#CCC(O)(c1ccccc1)C1CCCC1)C(C)C (configuration not stated)	i	i	i	i	-7.4*
Clc1ccc(SCc2cc(Cl)nc(-c3ccccc3)n2)cc1	i	i	i	i	-7*
N#Cc1nc(-c2cccs2)oc1NCc1ccccc1	i	i	i	i	i
O=C(CCc1[nH]c2ccccc2c1Sc1ccccc1)NCCO	i	i	i	i	i
CC1CCC(C(C)C)C(OC(=O)COC(=O)c2ccc(N)cc2)C1 (configuration not stated)	i	i	i	i	i
Oc1ccc2ccccc2c1CN1CCN(C/C=C/c2ccccc2)CC1	i	i	i	i	-7.8*
CC(=O)Nc1ccccc1-c1nc2ccc(C(=O)N3CCN(c4cccc(C)c4)C(C)C3)cc2[nH]c1=O (configuration not stated)	i	i	i	i	i
COc1ccc(/C=C(\C#N)C(=O)c2c(C)[nH]c3ccccc23)cc1OC	i	i	i	32*	i
Cn1ccnc1C1CCCCN1Cc1nc(Cc2ccccc2F)no1 (configuration not stated)	i	i	i	i	i
CC(=O)Nc1ccc(NC(=O)CSc2nc(N)c(NC(=O)c3ccco3)c(=O)[nH]2)cc1	i	i	i	i	i
Cc1cc(/C=C2\SC(=S)N(Cc3ccco3)C2=O)c(C)n1-c1ccccc1	i	-4.5*	i	i	i
O=C(COC(=O)[C@@H]1CCCN1S(=O)(=O)c1ccc(Cl)cc1)NC12CC3CC(CC(C3)C1)C2	i	i	i	i	i
Nc1ccc(C(=O)N/N=C\C=C\c2ccc([N+](=O)[O-])cc2)cc1	i	i	i	i	i
O=C(Nc1ccc(S(=O)(=O)NC2=NCCCCC2)cc1)c1ccc(C(F)(F)F)cc1	i	i	i	i	i
CN1CCc2c(sc3c2C(=O)NC(c2cn(Cc4ccccc4)c4ccccc24)N3)C1 (configuration not stated)	i	i	i	29*	i
CC(C)N1CC(COc2ccc(Cl)cc2Cl)OC1=O (configuration not stated)	i	i	i	i	i

Compound activity as filed in PubChem BioAssay.
